Variants at the floor of the assay were thinned out.
B1: tRNA (parent)
chain: GUUCCGUUGGCGUAAUGGUAACGCGUCUCCCUCCUAAGGAGAAGACUGCGGGUUCGAGUCCCGUACGGAACG

Variants of: B1
Experiment: yeast fitness relative to wild type (ratio to wild type); higher = fitter; tRNA-Arg(CCU), competitive growth, 37 C, YPD
In short: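 For this measurement, the tRNA-Arg(CCU) gene was varied by chemical synthesis at a 3% per-site mutation rate across 69 sites, and each variant was placed at the native genomic locus in Saccharomyces cerevisiae. The pooled strains went through a 24-hour competition in YPD at 37°C in six parallel replicates, with amplicons from start and end populations read by 100-nucleotide paired-end sequencing. Darwinian fitness relative to wild type followed from the change in each genotype's frequency. Genotypes needed ≥ 100 starting reads, and estimates < 0.5 were set to 0.5.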
U2G C29U gave a yeast fitness of 0.851. For U3A C5G U35A A40U C46G U53A, the yeast fitness was 0.583. In the case of U3A C34A A69G, the yeast fitness is reported as ≤ 0.5. U3A G23A A70G gave a yeast fitness of 0.561. With U3A C27A C29G A65G the yeast fitness was ≤ 0.5. For U3A C4U G10A C33G C34G A57U, the yeast fitness was ≤ 0.5. For U3A G23A U32A, the yeast fitness was ≤ 0.5. With U2G G10C U35G C46U A65C G67C the yeast fitness was ≤ 0.5. For U3A A65G G68A A70U, the yeast fitness was 0.556. U3A C11U showed a yeast fitness of 0.808. With U3A A45U C46G G52A the yeast fitness was 0.613. In the case of U2G A45C, the yeast fitness is reported as 0.766. For U3A U16C C33G C62U, the yeast fitness was ≤ 0.5. With U3A C4G U8A C34U the yeast fitness was ≤ 0.5. With U2G G25C C27G C34U U35A G38A U59A the yeast fitness was ≤ 0.5. With U3A G10C A57G C66U the yeast fitness was ≤ 0.5. With U3C A40U A45U G52A the yeast fitness was ≤ 0.5. U3A C5U C46A showed a yeast fitness of 0.724. For U3A C4G U8A C24G U53C G58A, the yeast fitness was ≤ 0.5. U3A A65C A70U showed a yeast fitness of 0.66. With U3A C5A G6C A37C A45U G68C the yeast fitness was ≤ 0.5. U3A U19A C61U A70U showed a yeast fitness of 0.551. U3A C31G showed a yeast fitness of 0.845. For U3A U59G, the yeast fitness was 0.81. Variant U3A U59A has a yeast fitness of 0.658. Variant U2G C24G C30G C31U U35A A36U G44A G63C has a yeast fitness of 0.552. For U3A C5U A37U, the yeast fitness was ≤ 0.5. In the case of U2G C33U C34G A69U, the yeast fitness is reported as ≤ 0.5. Variant U3C A20G U47C has a yeast fitness of 0.686. U2G U13A showed a yeast fitness of 0.822. With U3C C4A G23A C31G A40C the yeast fitness was ≤ 0.5. With U3A A40G A42G A57C C66U the yeast fitness was ≤ 0.5. For U2G C11G, the yeast fitness was 0.703. For U3A C30U U54A, the yeast fitness was ≤ 0.5. For U3C C4G C66G, the yeast fitness was ≤ 0.5. In the case of U3C A20G A43G, the yeast fitness is reported as 0.744. For U2G C4A C22U U28G A42U C49A, the yeast fitness was ≤ 0.5. In the case of U3A G10C G39C G48A, the yeast fitness is reported as ≤ 0.5. With U3A G6A C31U A40C the yeast fitness was ≤ 0.5. Variant U3C A45U G51C has a yeast fitness of 0.574. For U3A A36U A43G G52C, the yeast fitness was ≤ 0.5. In the case of U2G G10A A15U A21C G25C, the yeast fitness is reported as ≤ 0.5. For U3A G6C C55G, the yeast fitness was ≤ 0.5. U3A G18A C49G C55G C60A C62A G68A A69U showed a yeast fitness of 0.623. In the case of U3C A21U C34A G52A C61G G63A, the yeast fitness is reported as ≤ 0.5. For U2G A15G U26C C34U, the yeast fitness was 0.611. U2G G25U C49U A65G gave a yeast fitness of 0.64. In the case of U2G C11G G38C G44A C62U U64C, the yeast fitness is reported as ≤ 0.5. With U2G C5A A43U C55U G68A the yeast fitness was ≤ 0.5. U3A A14G gave a yeast fitness of 0.934. For U3C A43C A65U, the yeast fitness was 0.604. With U2G U32C C33G C62U the yeast fitness was 0.535. In the case of U3A A14G C46G, the yeast fitness is reported as 0.62. In the case of U2G U19A A21G A42C G48C C49A, the yeast fitness is reported as ≤ 0.5. With U3A G23C A45G the yeast fitness was ≤ 0.5. For U2G G17A C24U A36U A37U A70U, the yeast fitness was ≤ 0.5. Variant U3A C22G has a yeast fitness of 0.714. In the case of U2G C29U U54C A57G U59C, the yeast fitness is reported as ≤ 0.5. With U2G A36U A45U U53A the yeast fitness was ≤ 0.5. For U3A C4G A43G, the yeast fitness was ≤ 0.5. In the case of U3A C5A G6C A15G U16A U26G G38C U54A, the yeast fitness is reported as ≤ 0.5. In the case of U3A C22G C31G, the yeast fitness is reported as ≤ 0.5. For U3A U16A C22U A36C G38U G48C, the yeast fitness was ≤ 0.5. Work on U2G A42C U47A G63C A69C yielded a yeast fitness of 0.558. U3A U7C gave a yeast fitness of 0.839. Work on U2G G6A A20G yielded a yeast fitness of 0.61. For U2G U54C C66U, the yeast fitness was ≤ 0.5. U3C C5U G39C showed a yeast fitness of 0.57. With U2G G10C A45U C46U U47C U64C the yeast fitness was ≤ 0.5. In the case of U2G C60U C61A G67C, the yeast fitness is reported as ≤ 0.5. In the case of U2G C30A U35G G51C, the yeast fitness is reported as ≤ 0.5. In the case of U3A C5U A42G G52C A57G, the yeast fitness is reported as ≤ 0.5. In the case of U2G C11A C24A U26A G44C, the yeast fitness is reported as ≤ 0.5. In the case of U3A A14G G58A, the yeast fitness is reported as 0.883. In the case of U2G C24A C31G, the yeast fitness is reported as ≤ 0.5. Variant U2G G12A A14G has a yeast fitness of 0.561. Work on U3A C5U C33G yielded a yeast fitness of 0.639. Variant U3A U19A C24U has a yeast fitness of 0.74. In the case of U3C A21U G38C, the yeast fitness is reported as 0.668. In the case of U2G G6A U13G C49U G56A A70G, the yeast fitness is reported as ≤ 0.5. With U2G C33A G39C the yeast fitness was ≤ 0.5. For U3C A69U, the yeast fitness was 1.03. U2G C62G G67A gave a yeast fitness of 0.526. With U2G C27G C33U the yeast fitness was 0.644. For U3A C62A, the yeast fitness was 0.727. Work on U2G C22A G25A yielded a yeast fitness of 0.639. For U3A C27A C30U G41C A43U C49A, the yeast fitness was ≤ 0.5. With U3A G9C C27G C34A the yeast fitness was ≤ 0.5. For U2G C11G A20U C24G C60G G68C, the yeast fitness was 0.518. With U2G G17C C33U U47A A69U the yeast fitness was ≤ 0.5. For U3A A14C A42C U47C, the yeast fitness was ≤ 0.5. For U2G G9C A20G A42C C46G C49U C62A A69C, the yeast fitness was ≤ 0.5. With U3A C24U C31G G44C A69U the yeast fitness was ≤ 0.5. Variant U3C A36C has a yeast fitness of 0.566. In the case of U3A U47G G67A A69U, the yeast fitness is reported as ≤ 0.5. In the case of U2G A14G C27G G52C, the yeast fitness is reported as ≤ 0.5. With U3C C5G G51C the yeast fitness was ≤ 0.5. In the case of U2G A40U C49A, the yeast fitness is reported as 0.547. For U2G A21C C22G A45U G63C, the yeast fitness was ≤ 0.5. For U3A C4U A43C G50A A70U, the yeast fitness was ≤ 0.5. Work on U2G C27U A45C yielded a yeast fitness of 0.657. For U2G U7C G18C A42U C49G, the yeast fitness was ≤ 0.5. For U2G A21C C22U C60G, the yeast fitness was ≤ 0.5. U3A C55U showed a yeast fitness of 0.876. For U3C C5G G17C C29U, the yeast fitness was ≤ 0.5. With U3A C4U G48U the yeast fitness was ≤ 0.5. In the case of U3A C27G C31U C33U A42C G58C, the yeast fitness is reported as ≤ 0.5. Work on U3A C11A C33U yielded a yeast fitness of 0.502. With U3A C30U the yeast fitness was 0.822. In the case of U2G C30U U32C C55G, the yeast fitness is reported as ≤ 0.5. U2G A20U C29A G39A A45C gave a yeast fitness of 0.586. In the case of U3A G41C G63C A65U, the yeast fitness is reported as ≤ 0.5. For U2G C4U C61A A65U A69C, the yeast fitness was ≤ 0.5. For U3C A36G C61U, the yeast fitness was 0.623. For U3C C4U C27U C30A G41C C49A C55G C61A, the yeast fitness was ≤ 0.5. With U2G C11G A20U C24G G51A C60G G68C the yeast fitness was ≤ 0.5. In the case of U3A C5A A45C G50C C61U G68A, the yeast fitness is reported as ≤ 0.5. Work on U3A A36C G51C yielded a yeast fitness of 0.534. U3A U54C gave a yeast fitness of 0.777. With U3C A14U U28G the yeast fitness was ≤ 0.5. In the case of U2G C31A G56U G67A, the yeast fitness is reported as ≤ 0.5. U3A A36G G68A A70C showed a yeast fitness of 0.566. With U2G G10C G56C A69U the yeast fitness was ≤ 0.5. U2G C31U G48C G67C showed a yeast fitness of 0.702. For U3A C22G C24U C33A G58A, the yeast fitness was ≤ 0.5. For U2G A14C A65C, the yeast fitness was ≤ 0.5. With U3C C5G A40G the yeast fitness was ≤ 0.5. In the case of U3A C34U A45G C49U U53A, the yeast fitness is reported as ≤ 0.5. U2G C11G A20U C24G gave a yeast fitness of 0.534. Variant U3C A42C A69C has a yeast fitness of 0.978. Work on U3A C27G U28G A36U A45U C49G yielded a yeast fitness of 0.662. With U3A G6A U16A C24G A37U C49U G67A the yeast fitness was ≤ 0.5. With U2G C24G C29G C31G U64C the yeast fitness was ≤ 0.5. U3C A45C C49U gave a yeast fitness of 0.712. U3A C11U A65C showed a yeast fitness of 0.61. With U2G G10C A70C the yeast fitness was ≤ 0.5. In the case of U3A A21C C24G G68A, the yeast fitness is reported as ≤ 0.5. For U3A A14C A20C U64A, the yeast fitness was ≤ 0.5. Work on U3A A20U G67U yielded a yeast fitness of 0.598. In the case of U3A C30G C31U, the yeast fitness is reported as ≤ 0.5. With U3C A57C U64A the yeast fitness was ≤ 0.5. With U3C A45U C49G the yeast fitness was 0.678. For U2G C11A C24A U26A G44C G68A, the yeast fitness was ≤ 0.5. With U3C A15C A65C the yeast fitness was ≤ 0.5. U2G C60A C66G showed a yeast fitness of 0.989. Variant U2G C5U U32C C55U has a yeast fitness of 0.581. With U2G G18A C27A C30U the yeast fitness was ≤ 0.5. For U3A U13C C49G, the yeast fitness was ≤ 0.5. With U3A A36U A37G the yeast fitness was ≤ 0.5. With U2G G39A C61G the yeast fitness was ≤ 0.5. With U3A C11G G12A C22U G39A the yeast fitness was ≤ 0.5. In the case of U2G C4G C11A, the yeast fitness is reported as ≤ 0.5. For U3A C30G A36G C46G, the yeast fitness was ≤ 0.5. In the case of U2G C22U C66U, the yeast fitness is reported as 0.563. For U2G C4U C61A C62U A65U A69C, the yeast fitness was 0.519. In the case of U2G C11G C66U, the yeast fitness is reported as ≤ 0.5. Work on U3A G38A yielded a yeast fitness of 0.787. For U3A C4U C11A G44A, the yeast fitness was ≤ 0.5. In the case of U2G A15C G17C C22G C24A C31A G67C, the yeast fitness is reported as 0.579. With U3A C24G A69C the yeast fitness was ≤ 0.5. For U3A C4U G25C A69C, the yeast fitness was ≤ 0.5. For U2G G39C, the yeast fitness was 0.715. In the case of U3A C22U G39A C66U A69C, the yeast fitness is reported as ≤ 0.5. In the case of U3A C4U C33G C34G U54A, the yeast fitness is reported as ≤ 0.5. Work on U3A G67A yielded a yeast fitness of 0.684. With U2G C30U U59C the yeast fitness was ≤ 0.5. With U2G A15U A20C U26A C30G U35A G38C U64A the yeast fitness was ≤ 0.5.

From the RNAGym collection of RNA variant scans (doi:10.1126/science.aae0568)
